Assay results published in ChEMBL document CHEMBL5674883, “The Heterochromatin Landscape in Migrating Cells and the Importance of H3K27me3 for Associated Transcriptome Alterations” (Cells, 2018).

Experiments:
Type in all cases: cell-based
[1] = biological target: T1, RNA polymerase II (Mus musculus) (UniProt P08775+Q8CFI7+P97760+A0A3Q4L2S8+Q80UW8+P61219+P62488+Q923G2+P60898+O08740+Q63871+P62876); assay: Inhibition of RNA polymerase II in mouse B16-F1 migrating cells assessed as fold change in Acbd6-RNA stability at 0.1 mM measured by […] analysis relative to control cells
[2] = biological target: T1, RNA polymerase II (Mus musculus); assay: Inhibition of RNA polymerase II in mouse B16-F1 migrating cells assessed as fold change in Tk2-RNA stability at 0.1 mM measured by […] analysis relative to control cells
[3] = biological target: T1, RNA polymerase II (Mus musculus); assay: Inhibition of RNA polymerase II in mouse B16-F1 migrating cells assessed as fold change in Polr3f-RNA stability at 0.1 mM measured by […] analysis relative to control cells
[4] = biological target: T1, RNA polymerase II (Mus musculus); assay: Inhibition of RNA polymerase II in mouse B16-F1 migrating cells assessed as fold change in Zfp367-RNA stability at 0.1 mM measured by […] analysis relative to control cells
[5] = biological target: T1, RNA polymerase II (Mus musculus); assay: Inhibition of RNA polymerase II in mouse B16-F1 migrating cells assessed as fold change in Med25-RNA stability at 0.1 mM measured by ChIP-seq analysis relative to control cells
[6] = biological target: T1, RNA polymerase II (Mus musculus); assay: Inhibition of RNA polymerase II in mouse B16-F1 migrating cells assessed as fold change in Kdelr1-RNA stability at 0.1 mM measured by ChIP-seq analysis relative to control cells
Procedure, shortened: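 Mouse B16-F1 melanoma cells grown to confluence on fibronectin in DMEM/10% FCS at 37 °C, 7% CO2. Migration induced by multiple scratches and 3 h incubation; unscratched controls. DRB 0.1 mM added 3 h before lysis. RNA from poly A-selected mRNA was sequenced (RNA-seq, three replicates per DRB group). Fold change computed for DRB-treated migrating vs DRB-treated control cells; cutoffs fold change >1.3, FDR <0.05.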

[7] = biological target: T1, RNA polymerase II (Mus musculus); assay: Inhibition of RNA polymerase II in mouse B16-F1 migrating cells assessed as fold change in Otud6b-RNA stability at 0.1 mM measured by […] analysis relative to control cells
[8] = biological target: T1, RNA polymerase II (Mus musculus); assay: Inhibition of RNA polymerase II in mouse B16-F1 migrating cells assessed as fold change in Trappc8-RNA stability at 0.1 mM measured by […] analysis relative to control cells
[9] = biological target: T1, RNA polymerase II (Mus musculus); assay: Inhibition of RNA polymerase II in mouse B16-F1 migrating cells assessed as fold change in Gria4-RNA stability at 0.1 mM measured by ChIP-seq analysis relative to control cells
[10] = biological target: T1, RNA polymerase II (Mus musculus); assay: Inhibition of RNA polymerase II in mouse B16-F1 migrating cells assessed as fold change in Rpl27-RNA stability at 0.1 mM measured by […] analysis relative to control cells
[11] = biological target: Histone-lysine N-methyltransferase EZH2 (Mus musculus) (UniProt Q61188); assay: Inhibition of EZH2 in mouse B16-F1 migrating cells assessed as fold change in H3K27me3-buffered regulated Fam184b-mRNA expression at 3 uM measured by […] analysis relative to control cells
Procedure, shortened: (§1)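 Confluent B16-F1 cells on fibronectin-coated plates, cultured at 37 °C and 7% CO2, were scratched at multiple sites to induce migration. They were then held 3 h in growth medium containing 3 µM GSK343, with the inhibitor added 3 h before lysis. Unscratched cells served as controls. Poly A mRNA was analysed by RNA-seq (n=3 GSK343, n=5 controls). Linear models removed batch effects, and buffered genes were those altered only under GSK343 (FDR <0.05, fold change >1.3).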

[12] = biological target: Histone-lysine N-methyltransferase EZH2 (Mus musculus) (UniProt Q61188); assay: Inhibition of EZH2 in mouse B16-F1 migrating cells assessed as fold change in H3K27me3-buffered regulated Edrf1-mRNA expression at 3 uM measured by ChIP-seq analysis relative to control cells; procedure, shortened: as §1
[13] = biological target: Histone-lysine N-methyltransferase EZH2 (Mus musculus) (UniProt Q61188); assay: Inhibition of EZH2 in mouse B16-F1 migrating cells assessed as fold change in H3K27me3-buffered regulated 5031439G07Rik-mRNA expression at 3 uM measured by […] analysis relative to control cells; procedure, shortened: as §1
[14] = biological target: Histone-lysine N-methyltransferase EZH2 (Mus musculus) (UniProt Q61188); assay: Inhibition of EZH2 in mouse B16-F1 migrating cells assessed as fold change in H3K27me3-buffered regulated Cntrob-mRNA expression at 3 uM measured by […] analysis relative to control cells; procedure, shortened: as §1
[15] = biological target: Histone-lysine N-methyltransferase EZH2 (Mus musculus) (UniProt Q61188); assay: Inhibition of EZH2 in mouse B16-F1 migrating cells assessed as fold change in H3K27me3-buffered regulated Ccdc126-mRNA expression at 3 uM measured by […] analysis relative to control cells; procedure, shortened: as §1
[16] = biological target: Histone-lysine N-methyltransferase EZH2 (Mus musculus) (UniProt Q61188); assay: Inhibition of EZH2 in mouse B16-F1 migrating cells assessed as fold change in H3K27me3-buffered regulated Mpp7-mRNA expression at 3 uM measured by […] analysis relative to control cells; procedure, shortened: as §1
[17] = biological target: Histone-lysine N-methyltransferase EZH2 (Mus musculus) (UniProt Q61188); assay: Inhibition of EZH2 in mouse B16-F1 migrating cells assessed as fold change in H3K27me3-independent regulated Ahnak-mRNA expression at 3 uM measured by […] analysis relative to control cells
Procedure, shortened: (§2)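 Confluent B16-F1 cells on fibronectin-coated plates were scratched at multiple sites, washed once with DMEM and left to migrate 3 h in growth medium (37 °C, 7% CO2); unscratched cells served as control. GSK343 (3 µM) was added 3 h before lysis. Poly A mRNA was sequenced (RNA-seq), with 5 replicates for untreated and 3 for treated cells. Differential expression was called by linear model with batch correction, at FDR <0.05 and fold change ≥1.3.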

[18] = biological target: Histone-lysine N-methyltransferase EZH2 (Mus musculus) (UniProt Q61188); assay: Inhibition of EZH2 in mouse B16-F1 migrating cells assessed as fold change in H3K27me3-buffered regulated Aldoa-mRNA expression at 3 uM measured by […] analysis relative to control cells; procedure, shortened: as §1
[19] = biological target: Histone-lysine N-methyltransferase EZH2 (Mus musculus) (UniProt Q61188); assay: Inhibition of EZH2 in mouse B16-F1 migrating cells assessed as fold change in H3K27me3-buffered regulated Cmpk2-mRNA expression at 3 uM measured by ChIP-seq analysis relative to control cells; procedure, shortened: as §1
[20] = biological target: Histone-lysine N-methyltransferase EZH2 (Mus musculus) (UniProt Q61188); assay: Inhibition of EZH2 in mouse B16-F1 migrating cells assessed as fold change in H3K27me3-buffered regulated Vegfc-mRNA expression at 3 uM measured by […] analysis relative to control cells; procedure, shortened: as §2
[21] = biological target: Histone-lysine N-methyltransferase EZH2 (Mus musculus) (UniProt Q61188); assay: Inhibition of EZH2 in mouse B16-F1 migrating cells assessed as fold change in H3K27me3-independent regulated Aldoc-mRNA expression at 3 uM measured by ChIP-seq analysis relative to control cells; procedure, shortened: as §2
[22] = biological target: Histone-lysine N-methyltransferase EZH2 (Mus musculus) (UniProt Q61188); assay: Inhibition of EZH2 in mouse B16-F1 migrating cells assessed as fold change in H3K27me3-buffered regulated Pcf11-mRNA expression at 3 uM measured by […] analysis relative to control cells; procedure, shortened: as §1
[23] = biological target: Histone-lysine N-methyltransferase EZH2 (Mus musculus) (UniProt Q61188); assay: Inhibition of EZH2 in mouse B16-F1 migrating cells assessed as fold change in H3K27me3-buffered regulated Tuba4a-mRNA expression at 3 uM measured by […] analysis relative to control cells; procedure, shortened: as §2
[24] = biological target: Histone-lysine N-methyltransferase EZH2 (Mus musculus) (UniProt Q61188); assay: Inhibition of EZH2 in mouse B16-F1 migrating cells assessed as fold change in H3K27me3-buffered regulated 4930503L19Rik-mRNA expression at 3 uM measured by […] analysis relative to control cells; procedure, shortened: as §1

Histone-lysine N-methyltransferase EZH2 (Mus musculus), sequence (Q61188 whole entry): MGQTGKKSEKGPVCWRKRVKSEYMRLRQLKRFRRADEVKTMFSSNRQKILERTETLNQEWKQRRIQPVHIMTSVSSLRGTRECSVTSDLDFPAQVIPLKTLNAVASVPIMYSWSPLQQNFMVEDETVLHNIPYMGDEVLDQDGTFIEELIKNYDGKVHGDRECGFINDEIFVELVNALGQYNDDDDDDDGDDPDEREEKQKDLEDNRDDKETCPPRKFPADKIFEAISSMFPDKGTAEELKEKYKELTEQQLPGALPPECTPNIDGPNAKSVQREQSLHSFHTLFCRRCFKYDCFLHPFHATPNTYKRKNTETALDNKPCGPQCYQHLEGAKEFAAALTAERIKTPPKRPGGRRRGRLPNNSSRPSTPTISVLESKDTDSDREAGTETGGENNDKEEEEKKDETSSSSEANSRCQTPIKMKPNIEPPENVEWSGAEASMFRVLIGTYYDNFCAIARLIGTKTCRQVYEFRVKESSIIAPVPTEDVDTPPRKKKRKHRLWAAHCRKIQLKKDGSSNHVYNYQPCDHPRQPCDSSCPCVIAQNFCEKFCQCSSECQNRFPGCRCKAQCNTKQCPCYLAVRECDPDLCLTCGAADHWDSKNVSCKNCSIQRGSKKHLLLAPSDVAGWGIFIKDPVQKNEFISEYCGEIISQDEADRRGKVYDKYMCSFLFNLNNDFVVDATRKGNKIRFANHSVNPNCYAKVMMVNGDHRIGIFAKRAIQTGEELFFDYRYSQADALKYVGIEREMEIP

OC[C@H]1O[C@@H](n2cnc3cc(Cl)c(Cl)cc32)[C@H](O)[C@@H]1O
log2FC [1]: 0.43 | log2FC [2]: 0.79 | log2FC [3]: -0.8 | log2FC [4]: -0.87 | log2FC [5]: 0.42 | log2FC [6]: 0.4 | log2FC [7]: -0.6 | log2FC [8]: -0.62 | log2FC [9]: -0.5 | log2FC [10]: 0.51

CCCc1cc(C)[nH]c(=O)c1CNC(=O)c1cc(-c2ccnc(N3CCN(C)CC3)c2)cc2c1cnn2C(C)C
log2FC [11]: -0.72 | log2FC [12]: -0.41 | log2FC [13]: 0.45 | log2FC [14]: -0.42 | log2FC [15]: -0.49 | log2FC [16]: 0.51 | log2FC [17]: 0.4 | log2FC [18]: 0.42 | log2FC [19]: -0.46 | log2FC [20]: -0.44 | log2FC [21]: 0.69 | log2FC [22]: -0.39 | log2FC [23]: 0.42 | log2FC [24]: -0.64
